Consider 21 compounds from ChEMBL document CHEMBL1127561, “Novel spirosuccinimide aldose reductase inhibitors derived from isoquinoline-1,3-diones: 2-[(4-bromo-2-fluorophenyl)methyl]-6- fluorospiro[isoquinoline-4(1H),3'-pyrrolidine]-1,2',3,5'(2H)-tetrone and congeners. 1” (J Med Chem, 1994).

The nature of series [1]: Log P value by using Octanol / pH 7.4 buffer. The series is classed as physicochemical. The method in brief: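 Partition measured between octanol and pH 7.4 buffer.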
For series [2], the system named is Rattus norvegicus. As to the kind of experiment: Percentage Inhibition of galactitol accumulation in the sciatic nerve of rats fed with the dose of 1.1 mg/kg/day (values are mean of six animals, p<0.01). The series is classed as functional. In short, it runs like this: (§1)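 Male Sprague-Dawley rats (70-90 g), six per group, fed 20% galactose chow with compound in the diet for 4 days; glucose-fed controls. After a 3-h fast, lens or sciatic nerve galactitol was measured as nmol/mg wet weight. Percent inhibition vs galactose-fed controls, mean ± SEM; ANOVA with Dunnett's test.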

The target of series [3] is Aldo-keto reductase family 1 member B1 (Bos taurus) (UniProt P16116). As to the kind of experiment: Inhibition of aldose reductase activity in a partially purified bovine lens preparation at 4*10e-8 M. In short, it runs like this:
(§2)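 Partially purified bovine lens aldose reductase (ammonium sulfate fractionation). NADPH oxidation read at 340 nm, 37 °C, in 30 mM sodium phosphate pH 6.2, 0.2 M LiSO4, […], 1% DMSO. Enzyme was preincubated with inhibitor for 5 min, then the reaction was started with 5 mM DL-glyceraldehyde. Duplicates; IC50 from linear regression of log concentration vs percent inhibition.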

Series [4] has as its system Rattus norvegicus. As to the kind of experiment: Percentage Inhibition of galactitol accumulation in the lens of rats fed with the dose of 1.1 mg/kg/day. To be noted: Lens of camera-type eye. Format: functional. In short, it runs like this: as §1
Series [5] relates to Rattus norvegicus. As to the kind of experiment: Percentage Inhibition of galactitol accumulation in the lens of rats fed with the dose of 3.0 mg/kg/day. Format: functional. To be noted: Lens of camera-type eye. In short, it runs like this: as §1
The target of series [6] is Aldo-keto reductase family 1 member B1 (Bos taurus) (UniProt P16116). As to the kind of experiment: Inhibition of aldose reductase activity in a partially purified bovine lens preparation at 10e-7 M. The method in brief:
as §2

Series [7] has as its system Rattus norvegicus. As to the kind of experiment: Percentage Inhibition of galactitol accumulation in the sciatic nerve of rats fed with the dose of 0.5 mg/kg/day. Format: functional. The method in brief: as §1
The species named for series [8] is Rattus norvegicus. As to the kind of experiment: Dose at which the tissue level of polyol accumulation was reduced by 50% was evaluated for 14 days in sciatic nerve. The series is classed as functional. To be noted: Rattus norvegicus, Sciatic nerve, 336 h; read-out: ED50. In short, it runs like this:
(§3)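 Male Sprague-Dawley rats (70-90 g, six per group) fed chow with 20% galactose and compound in the diet for 4 or 14 days. After a 3-h fast, lens and sciatic nerve were removed and frozen, and galactitol was quantitated in nmol/mg wet weight. ED50 from nonlinear regression of log dose vs tissue polyol.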

Series [9] is filed under the species Rattus norvegicus. As to the kind of experiment: Dose at which the tissue level of polyol accumulation was reduced by 50% was evaluated for 12 days in lens. Format: functional. The conditions noted are these: Lens of camera-type eye, 288 h.
For series [10], the species on record is Rattus norvegicus. As to the kind of experiment: Dose at which the tissue level of polyol accumulation was reduced by 50% was evaluated for 14 days in RBC. The conditions noted are these: 336 h. Format: functional. The method in brief:
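Male Sprague-Dawley rats (200-250 g, 12 per group) made diabetic with streptozocin 60 mg/kg iv in cold 0.03 M citrate pH 4.5; plasma glucose kept between 300 and 550 mg/dl. Compound was suspended in 2% Tween 80/saline and gavaged daily for 14 days. On day 15, RBC, lens and sciatic nerve polyol was measured. ED50 by nonlinear regression of log dose.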

For series [11], the species on record is Rattus norvegicus. As to the kind of experiment: Dose at which the tissue level of polyol accumulation was reduced by 50% was evaluated for 4 days in sciatic nerve. The conditions noted are these: 96 h. The series is classed as functional. The method in brief: as §3
The species entered for series [12] is Rattus norvegicus. As to the kind of experiment: Dose at which the tissue level of polyol accumulation was reduced by 50% was evaluated for 4 days in lens. To be noted: Lens of camera-type eye, 96 h. The series is classed as functional. In short, it runs like this: as §3
Series [13] is described as follows: Compound was evaluated In vitro for inhibition of aldose reductase activity by 50% in rat RBC. The method in brief:
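Rat (or dog) red blood cells from fasted male Sprague-Dawley rats (150-170 g, EDTA, aortic arch) or pooled beagle blood; 1 mL packed cells in 2 mL HBSS with 10 mM galactose plus inhibitor 1 to 5×10^-8 M, 3 h, 95% air/5% CO2, shaken. Erythrocyte galactitol measured; IC50 mean ± SD of three to six replicate experiments.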

The species entered for series [14] is Rattus norvegicus. As to the kind of experiment: Dose at which the tissue level of polyol accumulation was reduced by 50% was evaluated for 12 days in sciatic nerve. Format: functional. The conditions noted are these: 288 h.
The target in series [15] is T1, Aldo-keto reductase family 1 member B1 (Bos taurus, UniProt P16116). As to the kind of experiment: In vitro inhibition of aldose reductase activity in a partially purified bovine lens preparation.
In series [16] the target is T1, Aldo-keto reductase family 1 member B1. As to the kind of experiment: In vitro inhibition of aldose reductase activity in a partially purified bovine lens preparation at 4*10e-8 M; NS=Not significant. The method in brief: as §2
For series [17] the target is unchanged. As to the kind of experiment: Compound was evaluated In vitro for inhibition of aldose reductase activity in a partially purified bovine lens preparation at 10e-7 M; NS=Not significant. The method in brief:
as §2

In series [18] the test system is Rattus norvegicus. As to the kind of experiment: Percentage Inhibition of galactitol accumulation in the sciatic nerve of rats fed with the dose of 0.6 mg/kg/day. The series is classed as functional. In short, it runs like this:
as §1

Series [19] has as its system Rattus norvegicus. As to the kind of experiment: Percentage Inhibition of galactitol accumulation in the sciatic nerve of rats fed with the dose of 0.9 mg/kg/day. The series is classed as functional. The method in brief:
as §1

Series [20] has as its system Rattus norvegicus. As to the kind of experiment: Percentage Inhibition of galactitol accumulation in the lens of rats fed with the dose of 0.9 mg/kg/day. The series is classed as functional. To be noted: Lens of camera-type eye. The method in brief: as §1
For series [21], the system named is Rattus norvegicus. As to the kind of experiment: Percentage Inhibition of galactitol accumulation in the lens of rats fed with the dose of 0.6 mg/kg/day; NS=no significant. Format: functional, organism-based. The conditions noted are these: Lens of camera-type eye. In short, it runs like this:
as §1

For series [22], the system named is Rattus norvegicus. As to the kind of experiment: Percentage Inhibition of galactitol accumulation in the sciatic nerve of rats fed with the dose of 1.0 mg/kg/day. Format: functional. In short, it runs like this:
as §1

Activity calls are given as the source filed them. The rule behind the calls is not given here.

In the case of `CN1C(=O)c2ccc(Cl)cc2C2(CC(=O)NC2=O)C1=O` (stereo unspecified), the logD (in general, the decadic logarithm of the distribution of all forms, ionised or not, between an organic phase and buffer at a given pH) in series [1] came out at 0.58. In addition, the inhibition in vivo (in general, the drop in the measured response relative to a control, in per cent) at 1.1 mg/kg/day came out at 75% in [2] and 33% in series [4]. Also, the results for the inhibition in [3] and in series [6] were 43% and 72%, respectively. In [5], this compound yielded an inhibition in vivo at 3 mg/kg/day of 59%. The inhibition in vivo at 0.5 mg/kg/day in [7] was found to be 54%.
As to `COc1ccc2c(C(=S)N(C)CC(=O)O)cccc2c1C(F)(F)F` [TOLRESTAT], the ED50 (usually the dose at which the effect has come halfway, by size or by number of responders) in [8] was 3.8 mg/kg/day; in series [9], 28 mg/kg/day; in series [10], 1.9 mg/kg/day; in series [11], 6.4 mg/kg/day; in [12], 128 mg/kg/day; in [14], 4.5 mg/kg/day. Half-maximal inhibition in [13] (IC50) was put at 27.2 nM.
Consider `CN1C(=O)c2cccc(Cl)c2C2(CC(=O)NC2=O)C1=O` (stereo unspecified), for which the inhibition (commonly the percentage by which the read-out fell short of the control) in series [3] stood at 11%; in [6] it was 24%.
As to `O=C1CC2(C(=O)N1)C(=O)N(Cc1ccc(Br)cc1F)C(=O)c1cc(F)ccc12` (stereo unspecified), it took 20 nM to reach half-maximal inhibition in series [15] (IC50). This lies in the double-digit nanomolar range.
`CON1C(=O)c2ccccc2C2(CC(=O)NC2=O)C1=O` (stereo unspecified): the IC50 entry in [16] and in series [17] was “Not Active” each time.
Consider `O=C1CC2(C(=O)N1)C(=O)N(Cc1ccc(Br)cc1F)C(=O)c1ccc(Cl)cc12` (stereo unspecified), for which, in [18], the inhibition in vivo at 0.6 mg/kg/day stood at 29%. For the same compound, the IC50 (usually the concentration at which inhibition is half-maximal) in [15] worked out at 30 nM.
For the compound `CN1C(=O)c2ccc(C(F)(F)F)cc2C2(CC(=O)NC2=O)C1=O` (stereo unspecified), the inhibition in vivo at 0.9 mg/kg/day in series [19] turned out to be 38%; in series [20] it was 20%. The inhibition was found to be 46% in series [3] and 64% in series [6].
In [15], `O=C1CC2(C(=O)N1)C(=O)N(Cc1cccc(C(F)(F)F)c1)C(=O)c1ccccc12` (stereo unspecified) had a 50% inhibitory concentration (IC50) of 17 nM.
On to `CN1C(=O)c2ccc([N+](=O)[O-])cc2C2(CC(=O)NC2=O)C1=O` (stereo unspecified), for which the inhibition is 53% in [3] and 71% in [6].
For the compound `O=C1CC2(C(=O)N1)C(=O)N(Cc1ccc(Br)cc1F)C(=O)c1cc(Cl)ccc12` (stereo unspecified), the inhibition in vivo at 0.6 mg/kg/day in series [18] was found to be 63%. In addition, the logD in series [1] was 3.51. The compound also registered an IC50 in series [15] of 33 nM. The inhibition entry in series [21] is “inactive”.
`COc1cc2c(cc1Br)C1(CC(=O)NC1=O)C(=O)N(Cc1ccc(Br)cc1F)C2=O` (stereo unspecified) yielded an IC50 in series [15] of 28 nM. In series [7], this compound had an inhibition in vivo at 0.5 mg/kg/day of 55%.
For `O=C1CC2(C(=O)N1)C(=O)N(Cc1ccc(Cl)cc1)C(=O)c1ccccc12` (stereo unspecified), the IC50 in series [15] came to 22 nM.
In series [1], `O=C1CC2(C(=O)N1)C(=O)N(Cc1nc3cc(C(F)(F)F)ccc3s1)C(=O)c1ccc(F)cc12` (stereo unspecified) displayed a pH-dependent lipophilicity (logD) of 3.16. For the same compound, in series [22], the inhibition in vivo at 1 mg/kg/day was 53%. Further, half-maximal inhibition in series [15] (IC50) was put at 26 nM.
As to `CCCCN1C(=O)c2ccccc2C2(CC(=O)NC2=O)C1=O` (stereo unspecified), the inhibition was found to be 19% in series [3] and 17% in series [6].
For `CN1C(=O)c2cc(Cl)c(Cl)cc2C2(CC(=O)NC2=O)C1=O` (stereo unspecified), in that order: 84% and 89%.
For `CN1C(=O)c2ccc(F)cc2C2(CC(=O)NC2=O)C1=O` (stereo unspecified), the inhibition in series [3] came to 36%; in series [6] it was 74%.
In the case of `CCCN1C(=O)c2ccccc2C2(CC(=O)NC2=O)C1=O` (stereo unspecified), the inhibition in [6] worked out at 19%.
Regarding `COc1ccc2c(c1)C1(CC(=O)NC1=O)C(=O)N(C)C2=O` (stereo unspecified), the inhibition in [3] was found to be 30%; in series [6] it was 63%.
Regarding `CN1C(=O)c2cc(Cl)ccc2C2(CC(=O)NC2=O)C1=O` (stereo unspecified), the inhibition in series [3] is 34%; in series [6], 61%.
`O=C1CC2(C(=O)N1)C(=O)N(Cc1ccc(Br)cc1)C(=O)c1ccccc12` (stereo unspecified) showed an IC50 in series [15] of 22 nM.
Consider `COc1cc2c(cc1Br)C(=O)N(C)C(=O)C21CC(=O)NC1=O` (stereo unspecified), for which, in series [6], the inhibition came out at 17%.
